Test results reported in PMC10582670 (Clinical and Translational Science, 2023).
Values joined by “and” are separate entries in the source; they are usually repeats but may differ in a detail not shown here. Equal entries are not always repeated.

System: healthy volunteers
Test: Safety and tolerability
Type: in vivo, human
Method in brief: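 Healthy volunteers aged 18–55 y, BMI 18–30 kg/m², randomised double-blind 8:2 to once-daily oral drug or placebo for up to 14 days, with follow-up visits on days 21 and 42. Treatment-emergent AEs coded with MedDRA 23.1 and graded with the WHO toxicity scale, alongside ECGs, laboratory tests and vital signs. The safety population was all subjects receiving at least one dose.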

[1] = SAD (fasted) All GDC-8264, n = 28

Structure (SMILES): O=C(c1nc2n(n1)[C@H](c1ccccc1)C[C@@H]2F)C1CC1 [GDC‐8264]
- No. of TEAEs (SAD (fasted) 75 mg, n = 5): 8
- No. of deaths (SAD (fasted) 75 mg, n = 5): 0 no. of subjects (%)
- No. of subjects with at least one Related TEAE (SAD (fasted) 75 mg, n = 5): 1 (20.0) no. of subjects (%)
- No. of subjects with at least one Serious TEAE (SAD (fasted) 75 mg, n = 5): 0 no. of subjects (%)
- No. of subjects with at least one TEAE (SAD (fasted) 75 mg, n = 5): 3 (60.0) no. of subjects (%)
- No. of subjects withdrawn from study due to a TEAE (SAD (fasted) 75 mg, n = 5): 0 no. of subjects (%)
- TEAE Abdominal pain (SAD (fasted) 75 mg, n = 5): 0 no. of subjects (%)
- TEAE Back pain (SAD (fasted) 75 mg, n = 5): 1 (20.0) no. of subjects (%)
- TEAE Catheter site pain (SAD (fasted) 75 mg, n = 5): 0 no. of subjects (%)
- TEAE Dermatitis contact (SAD (fasted) 75 mg, n = 5): 2 (40.0) no. of subjects (%)
- TEAE Diarrhea (SAD (fasted) 75 mg, n = 5): 0 no. of subjects (%)
- TEAE Dizziness (SAD (fasted) 75 mg, n = 5): 0 no. of subjects (%)
- TEAE Dyspepsia (SAD (fasted) 75 mg, n = 5): 0 no. of subjects (%)
- TEAE Gastrointestinal sounds abnormal (SAD (fasted) 75 mg, n = 5): 1 (20.0) no. of subjects (%)
- TEAE Gingivitis (SAD (fasted) 75 mg, n = 5): 0 no. of subjects (%)
- TEAE Headache (SAD (fasted) 75 mg, n = 5): 0 no. of subjects (%)
- TEAE Medical device site dermatitis (SAD (fasted) 75 mg, n = 5): 0 no. of subjects (%)
- TEAE Myalgia (SAD (fasted) 75 mg, n = 5): 1 (20.0) no. of subjects (%)
- TEAE Nausea (SAD (fasted) 75 mg, n = 5): 2 (40.0) no. of subjects (%)
- TEAE Presyncope (SAD (fasted) 75 mg, n = 5): 0 no. of subjects (%)
- TEAE Somnolence (SAD (fasted) 75 mg, n = 5): 0 no. of subjects (%)
- No. of TEAEs (SAD (fasted) 150 mg, n = 5): 6
- No. of deaths (SAD (fasted) 150 mg, n = 5): 0 no. of subjects (%)
- No. of subjects with at least one Related TEAE (SAD (fasted) 150 mg, n = 5): 3 (60.0) no. of subjects (%)
- No. of subjects with at least one Serious TEAE (SAD (fasted) 150 mg, n = 5): 0 no. of subjects (%)
- No. of subjects with at least one TEAE (SAD (fasted) 150 mg, n = 5): 4 (80.0) no. of subjects (%)
- No. of subjects withdrawn from study due to a TEAE (SAD (fasted) 150 mg, n = 5): 0 no. of subjects (%)
- TEAE Abdominal pain (SAD (fasted) 150 mg, n = 5): 0 no. of subjects (%)
- TEAE Back pain (SAD (fasted) 150 mg, n = 5): 0 no. of subjects (%)
- TEAE Catheter site pain (SAD (fasted) 150 mg, n = 5): 0 no. of subjects (%)
- TEAE Dermatitis contact (SAD (fasted) 150 mg, n = 5): 1 (20.0) no. of subjects (%)
- TEAE Diarrhea (SAD (fasted) 150 mg, n = 5): 0 no. of subjects (%)
- TEAE Dizziness (SAD (fasted) 150 mg, n = 5): 0 no. of subjects (%)
- TEAE Dyspepsia (SAD (fasted) 150 mg, n = 5): 0 no. of subjects (%)
- TEAE Gastrointestinal sounds abnormal (SAD (fasted) 150 mg, n = 5): 1 (20.0) no. of subjects (%)
- TEAE Gingivitis (SAD (fasted) 150 mg, n = 5): 0 no. of subjects (%)
- TEAE Headache (SAD (fasted) 150 mg, n = 5): 1 (20.0) no. of subjects (%)
- TEAE Medical device site dermatitis (SAD (fasted) 150 mg, n = 5): 0 no. of subjects (%)
- TEAE Myalgia (SAD (fasted) 150 mg, n = 5): 0 no. of subjects (%)
- TEAE Nausea (SAD (fasted) 150 mg, n = 5): 1 (20.0) no. of subjects (%)
- TEAE Presyncope (SAD (fasted) 150 mg, n = 5): 0 no. of subjects (%)
- TEAE Somnolence (SAD (fasted) 150 mg, n = 5): 0 no. of subjects (%)
- No. of TEAEs (SAD (fasted) 225 mg, n = 6): 7
- No. of deaths (SAD (fasted) 225 mg, n = 6): 0 no. of subjects (%)
- No. of subjects with at least one Related TEAE (SAD (fasted) 225 mg, n = 6): 0 no. of subjects (%)
- No. of subjects with at least one Serious TEAE (SAD (fasted) 225 mg, n = 6): 0 no. of subjects (%)
- No. of subjects with at least one TEAE (SAD (fasted) 225 mg, n = 6): 3 (50.0) no. of subjects (%)
- No. of subjects withdrawn from study due to a TEAE (SAD (fasted) 225 mg, n = 6): 0 no. of subjects (%)
- TEAE Abdominal pain (SAD (fasted) 225 mg, n = 6): 0 no. of subjects (%)
- TEAE Back pain (SAD (fasted) 225 mg, n = 6): 0 no. of subjects (%)
- TEAE Catheter site pain (SAD (fasted) 225 mg, n = 6): 0 no. of subjects (%)
- TEAE Dermatitis contact (SAD (fasted) 225 mg, n = 6): 0 no. of subjects (%)
- TEAE Diarrhea (SAD (fasted) 225 mg, n = 6): 0 no. of subjects (%)
- TEAE Dizziness (SAD (fasted) 225 mg, n = 6): 0 no. of subjects (%)
- TEAE Dyspepsia (SAD (fasted) 225 mg, n = 6): 0 no. of subjects (%)
- TEAE Gastrointestinal sounds abnormal (SAD (fasted) 225 mg, n = 6): 0 no. of subjects (%)
- TEAE Gingivitis (SAD (fasted) 225 mg, n = 6): 0 no. of subjects (%)
- TEAE Headache (SAD (fasted) 225 mg, n = 6): 0 no. of subjects (%)
- TEAE Medical device site dermatitis (SAD (fasted) 225 mg, n = 6): 2 (33.3) no. of subjects (%)
- TEAE Myalgia (SAD (fasted) 225 mg, n = 6): 1 (16.7) no. of subjects (%)
- TEAE Nausea (SAD (fasted) 225 mg, n = 6): 0 no. of subjects (%)
- TEAE Presyncope (SAD (fasted) 225 mg, n = 6): 1 (16.7) no. of subjects (%)
- TEAE Somnolence (SAD (fasted) 225 mg, n = 6): 0 no. of subjects (%)
- No. of TEAEs [1]: 33
- No. of deaths [1]: 0 no. of subjects (%)
- No. of subjects with at least one Related TEAE [1]: 4 (14.3) no. of subjects (%)
- No. of subjects with at least one Serious TEAE [1]: 0 no. of subjects (%)
- No. of subjects with at least one TEAE [1]: 19 no. of subjects (%) and 19 (67.9) no. of subjects (%)
- No. of subjects withdrawn from study due to a TEAE [1]: 0 no. of subjects (%)
- TEAE Abdominal pain [1]: 2 (7.1) no. of subjects (%)
- TEAE Back pain [1]: 1 (3.6) no. of subjects (%)
- TEAE Catheter site pain [1]: 1 (3.6) no. of subjects (%)
- TEAE Dermatitis contact [1]: 4 (14.3) no. of subjects (%)
- TEAE Diarrhea [1]: 0 no. of subjects (%)
- TEAE Dyspepsia [1]: 1 (3.6) no. of subjects (%)
- TEAE Gastrointestinal sounds abnormal [1]: 2 (7.1) no. of subjects (%)
- TEAE Gingivitis [1]: 0 no. of subjects (%)
- TEAE Headache [1]: 4 (14.3) no. of subjects (%)
- TEAE Medical device site dermatitis [1]: 2 (7.1) no. of subjects (%)
- TEAE Myalgia [1]: 2 (7.1) no. of subjects (%)
- TEAE Nausea [1]: 3 (10.7) no. of subjects (%)
- TEAE Presyncope [1]: 2 (7.1) no. of subjects (%)
- TEAE Somnolence [1]: 0 no. of subjects (%)
- No. of TEAEs (SAD (high fat) 75 mg, n = 5): 4
- No. of deaths (SAD (high fat) 75 mg, n = 5): 0 no. of subjects (%)
- No. of subjects with at least one Related TEAE (SAD (high fat) 75 mg, n = 5): 0 no. of subjects (%)
- No. of subjects with at least one Serious TEAE (SAD (high fat) 75 mg, n = 5): 0 no. of subjects (%)
- No. of subjects with at least one TEAE (SAD (high fat) 75 mg, n = 5): 2 (40.0) no. of subjects (%)
- No. of subjects withdrawn from study due to a TEAE (SAD (high fat) 75 mg, n = 5): 0 no. of subjects (%)
- TEAE Abdominal pain (SAD (high fat) 75 mg, n = 5): 0 no. of subjects (%)
- TEAE Back pain (SAD (high fat) 75 mg, n = 5): 0 no. of subjects (%)
- TEAE Catheter site pain (SAD (high fat) 75 mg, n = 5): 0 no. of subjects (%)
- TEAE Dermatitis contact (SAD (high fat) 75 mg, n = 5): 1 (20.0) no. of subjects (%)
- TEAE Diarrhea (SAD (high fat) 75 mg, n = 5): 0 no. of subjects (%)
- TEAE Dizziness (SAD (high fat) 75 mg, n = 5): 0 no. of subjects (%)
- TEAE Dyspepsia (SAD (high fat) 75 mg, n = 5): 0 no. of subjects (%)
- TEAE Gastrointestinal sounds abnormal (SAD (high fat) 75 mg, n = 5): 0 no. of subjects (%)
- TEAE Gingivitis (SAD (high fat) 75 mg, n = 5): 0 no. of subjects (%)
- TEAE Headache (SAD (high fat) 75 mg, n = 5): 1 (20.0) no. of subjects (%)
- TEAE Medical device site dermatitis (SAD (high fat) 75 mg, n = 5): 0 no. of subjects (%)
- TEAE Myalgia (SAD (high fat) 75 mg, n = 5): 0 no. of subjects (%)
- TEAE Nausea (SAD (high fat) 75 mg, n = 5): 1 (20.0) no. of subjects (%)
- TEAE Presyncope (SAD (high fat) 75 mg, n = 5): 0 no. of subjects (%)
- TEAE Somnolence (SAD (high fat) 75 mg, n = 5): 0 no. of subjects (%)
- changes in clinical laboratory results, vital signs, ECGs, or physical examinations (SAD and MAD stages): no significant changes
- severity of adverse events in GDC-8264-treated subjects (both stages (SAD and MAD)): mild
